Experimental data from ChEMBL document CHEMBL1255431, “Inhibitors of Leishmania GDP-mannose pyrophosphorylase identified by high-throughput screening of small-molecule chemical library” (Antimicrob Agents Chemother, 2010).
Calls of active or inactive are those of the source. The rule behind the calls is not given here.

Experiments:
Leishmania major [1] = experiment: Antileishmanial activity Leishmania major V121 amastigotes infected in mouse bone marrow-derived macrophage assessed as inhibition of parasite proliferation after 48 hrs by Giemsa staining; assay type: functional, organism-based
How it was run: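 Intracellular proliferation format in mouse bone marrow-derived macrophages, with amastigotes used for infection. Infected cells on duplicate coverslips exposed to compound for 48 h, then washed, methanol-fixed and Giemsa-stained. Percentage of infected cells counted microscopically.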

Leishmania major [2] = experiment: Antileishmanial activity Leishmania major V121 promastigotes infected in mouse bone marrow-derived macrophage assessed as mild inhibition of cell invasion at 30 uM after 48 hrs by microscopy; assay type: functional, organism-based
Leishmania major [3] = experiment: Antileishmanial activity Leishmania major V121 amastigotes; assay type: functional, organism-based
How it was run: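 Ex vivo amastigotes purified from lesions of L. major-infected CBA nu/nu mice, resuspended in M199. Exposed 24 h to 2-fold dilutions from 100 μM to 49 nM. 10^6 parasites per well, in duplicate. Viability by CellTiter blue, read at 550 nm with 630 nm reference. IC50 against nontreated controls.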

[4] = Cytotoxicity against HFF by Cell titer blue assay; assay type: cell-based; settings: human, HFF cells
How it was run: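 Primary human foreskin fibroblasts grown in DMEM with 10% HI-FBS, 37°C, 5% CO2. Compound toxicity measured by CellTiter blue viability, concentrations up to 100 μM.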

[5] = Inhibition of Leishmania major recombinant GDP-mannose pyrophosphorylase expressed in Escherichia coli […] by fluorescence assay
How it was run: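 Recombinant His6-tagged L. major GDP-MP, expressed in E. coli BL21(DE3)pLysS and purified on Talon resin. Buffer: 25 mM Tris-HCl pH 7.5, 4 mM MgCl2, 150 mM NaCl, 0.02% Tween 20, 0.4 mg/ml OVA. Final 5 μM M-1-P and 1.3 μM GTP, with inorganic pyrophosphatase coupling. Pi detected by MDCC phosphate sensor, Ex430/Em480, read each minute for 10 min.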

Leishmania major [6] = experiment: Antileishmanial activity Leishmania major V121 amastigotes infected in mouse bone marrow-derived macrophage assessed as inhibition of cell invasion after 48 hrs by microscopy; assay type: functional, organism-based
Leishmania major [7] = experiment: Antileishmanial activity Leishmania major V121 promastigotes infected in mouse bone marrow-derived macrophage assessed as inhibition of cell invasion after 48 hrs by microscopy; assay type: functional, organism-based
Leishmania major [8] = experiment: Antileishmanial activity Leishmania major V121 amastigotes isolated from infected […] CBA nu/nu at 10 to 30 uM after 48 hrs by microscopy; assay type: functional, organism-based
[9] = Cytotoxicity against mouse bone marrow-derived macrophages at 30 uM after 48 hrs by Cell titer blue assay; assay type: cell-based; settings: macrophage
Leishmania major [10] = experiment: Antileishmanial activity Leishmania major V121 amastigotes infected in mouse bone marrow-derived macrophage assessed as complete inhibition of cell invasion at 30 uM after 48 hrs by microscopy; assay type: functional, organism-based
Leishmania major [11] = experiment: Antileishmanial activity Leishmania major V121 promastigotes infected in mouse bone marrow-derived macrophage assessed as inhibition of cell invasion at 10 uM after 48 hrs by microscopy; assay type: functional, organism-based
Leishmania major [12] = experiment: Antileishmanial activity Leishmania major V121 amastigotes isolated from infected […] CBA nu/nu after 48 hrs by microscopy; assay type: functional, organism-based
Leishmania major [13] = experiment: Antileishmanial activity Leishmania major V121 amastigotes isolated from infected […] CBA nu/nu at 10 to 40 uM after 48 hrs by microscopy; assay type: functional, organism-based
Leishmania major [14] = experiment: Antileishmanial activity Leishmania major V121 amastigotes infected in mouse bone marrow-derived macrophage assessed as mild inhibition of cell invasion at 30 uM after 48 hrs by microscopy; assay type: functional, organism-based
Leishmania major [15] = experiment: Antileishmanial activity Leishmania major V121 promastigotes infected in mouse bone marrow-derived macrophage assessed as complete inhibition of cell invasion at 30 uM after 48 hrs by microscopy; assay type: functional, organism-based

Row | SMILES | IC50 (Leishmania major [3]) [µM] | IC50 [5] [µM] | IC50 (Leishmania major [1]) [µM] | inhibition (Leishmania major [2]) | CC50 [4] [µM] | also measured
1 | COc1ccc2c(=O)c(C(=O)O)csc2c1 | > 100 | 8.25 | – | Active | – | –
2 | CCOC(=O)C/C(=N/O)c1nnn[nH]1 | > 100 | 7.28 | – | Active | – | –
3 | CN1CCN(c2ccnc3cc(Cl)ccc23)CC1 | > 100 | – | – | Active | – | –
4 | CCn1nc(C)cc1-c1nnc2sc(Cc3c(F)cccc3Cl)nn12 | > 100 | 1.05 | – | Active | – | –
5 | Cc1cc(C)nc(SCc2nn3c(-c4ccccc4)nnc3s2)n1 | > 100 | 3.95 | – | Active | – | –
6 | COc1ccc(CCC2=Nc3ccccc3S(=O)(=O)N2)cc1 | – | 5.31 | – | Active | – | –
7 | Cc1ccccc1Cc1nnc2sc(-c3ccc(Cl)cc3)nn12 | > 100 | 1.09 | – | Active | – | –
8 | Cc1ccc2c(n1)[nH]c1ccccc12 | 96.8 | 5.53 | > 30 | Active | > 100 | –
9 | CCCc1cc(-c2nn3c(-c4ccccc4)nnc3s2)n(CC)n1 | > 100 | 1.26 | – | Active | – | –
10 | CCc1nnc(N2C(=O)C3C4C=CC(C4)C3C2=O)s1 (stereo not given) | > 100 | 3.53 | – | Active | – | –
11 | COc1ccc(-c2csc3c2C2=NCCN2C=N3)cc1OC | > 100 | 7.54 | – | Active | – | –
12 | COc1ccc(-c2nnc3sc(-c4ccc(F)cc4)nn23)cc1 | > 100 | 4.45 | – | Active | – | –
13 | Clc1ccc(C2=NN3C(c4ccccc4)=NNC3S2)c(Cl)c1 (stereo not given) | > 100 | 2.93 | – | Active | – | –
14 | Fc1cccc(Cl)c1Cc1nn2c(-c3ccccc3)nnc2s1 | > 100 | 2.98 | – | Active | – | –

Now from value to compound, other results behind:

Row | IC50 (Leishmania major [3]) [µM] | IC50 [5] [µM] | SMILES | IC50 (Leishmania major [1]) [µM] | inhibition (Leishmania major [2]) | CC50 [4] [µM] | also measured
15 | 73.4 | 4.12 | CN(C)Cc1c(O)ccc2c(=O)c(-c3cnn(-c4ccccc4)c3)coc12 | > 30 | Active | > 100 | –
16 | 62.2 | – | Clc1ccc2c(N3CCN(Cc4ccccc4)CC3)ccnc2c1 | > 30 | Active | – | inhibition (Leishmania major [6]): Dose-dependent effect; inhibition (Leishmania major [7]): Dose-dependent effect; Activity (Leishmania major [8]): Active
17 | 32.6 | – | Clc1ccc2c(N3CCN(Cc4ccc(-c5ccccc5)cc4)CC3)ccnc2c1 | 11.7 | Active | > 100 | IC50 (Leishmania major [7]; V121, 48 h): 17.6 µM
18 | 88.9 | 1.37 | CCn1nc(C)cc1-c1nnc2sc(-c3ccc(C)cc3)nn12 | – | Active | > 100 | Activity [9]: Toxic
19 | 78 | 0.49 | c1ccc2c(-c3cnc4n3CCS4)c[nH]c2c1 | > 30 | Active | > 100 | inhibition (Leishmania major [10]): Active
20 | 25.1 | 5.75 | Cc1ccc(N2NC(=O)/C(=C/c3cc4c(cc3Cl)OCO4)C2=O)cc1C | > 30 | Active | > 100 | –
21 | 70.6 | – | Cc1ccc(C(=O)N2CCN(c3ccnc4cc(Cl)ccc34)CC2)cc1 | > 30 | Active | – | inhibition (Leishmania major [6]): Dose-dependent effect; inhibition (Leishmania major [7]): Dose-dependent effect; Activity (Leishmania major [8]): Active; inhibition (Leishmania major [11]): inactive
22 | 23.7 | 1.56 | Cc1ccc2[nH]c(CCC3CCCCC3)nc2c1 | – | Active | > 100 | Activity [9]: Toxic
23 | 90.7 | 10.7 | Cc1ccc(/C=C2/C(=O)NN(c3ccc(F)cc3)C2=O)o1 | > 30 | Active | > 100 | –
24 | 52.6 | 2.44 | COC(=O)c1c(O)c(C#N)c2n(c1=O)CCc1cc(OC)c(OC)cc1-2 | > 30 | Active | > 100 | inhibition (Leishmania major [10]): Active
25 | 1.6 | – | C[C@@H]1[C@H](O)[C@@H](C)/C=C/C=C/C=C/C=C/C=C/C=C/C=C/[C@H](O[C@@H]2O[C@H](C)[C@@H](O)[C@H](N)[C@@H]2O)C[C@@H]2O[C@](O)(C[C@@H](O)C[C@@H](O)[C@H](O)CC[C@@H](O)C[C@@H](O)CC(=O)O[C@H]1C)C[C@H](O)[C@H]2C(=O)O [AMPHOTERICIN B] | 0.5 | – | – | –
26 | 62.3 | 0.58 | CC(C)(C)c1ccc(CN2CCN(c3ccnc4cc(Cl)ccc34)CC2)cc1 | 21.9 | – | > 100 | Activity (Leishmania major [12]): Active; inhibition (Leishmania major [1]): Dose-dependent effect; Activity (Leishmania major [13]): Active; inhibition (Leishmania major [14]): Active; inhibition (Leishmania major [6]): Dose-dependent effect; inhibition (Leishmania major [7]): Dose-dependent effect; inhibition (Leishmania major [15]): Active
